{"data": "Results collected from several papers", "Oprd1": "Delta-type opioid receptor (Oprd1, Rattus norvegicus, UniProt P33533)", "HTR7": "5-hydroxytryptamine receptor 7 (HTR7, Homo sapiens, UniProt P34969)", "CTSB": "Cathepsin B (CTSB, Homo sapiens, UniProt P07858)", "note": "Compare with care: the assays were run in different laboratories."}
{"SMILES": "Cc1cc(O)cc(C)c1C[C@H](C)C(=O)N[C@@H]1C/C=C/CC[C@@H](C(N)=O)NC(=O)[C@H](Cc2ccccc2)NC(=O)[C@H](Cc2ccccc2)NC1=O", "target": "Oprd1", "observed": "ligand displacement", "technique": "radioligand", "notes": "cell membranes", "measurement": "Ki", "result": "35.3 nM"}
{"SMILES": "CCc1cccc(C)c1C[C@H](NC(=O)[C@@H](CCCNC(=N)N)NC(=O)[C@@H](N)Cc1c(C)cc(O)cc1C)C(=O)N[C@@H](CCCCN)C(N)=O", "target": "Oprd1", "observed": "ligand displacement", "technique": "radioligand", "notes": "cell membranes", "measurement": "Ki", "result": "50 nM"}
{"SMILES": "CC(C)C[C@H]1C(=O)N2CCC[C@H]2[C@]2(O)O[C@](NC(=O)[C@@H]3C=C4c5cccc6[nH]c(Br)c(c56)C[C@H]4N(C)C3)(C(C)C)C(=O)N12", "target": "HTR7", "observed": "ligand displacement", "technique": "radioligand", "notes": "cell membranes", "measurement": "Ki", "result": "143 nM"}
{"SMILES": "CN(C(=O)[C@H](Cc1ccccc1)NC(=O)[C@@H](NC(=O)OCc1ccccc1)C(C)(C)C)N(C#N)CCC(N)=O", "target": "CTSB", "observed": "enzyme activity", "mode": "inhibitor", "measurement": "Ki", "result": "75 nM"}
{"SMILES": "OC(c1ccc(F)cc1)C(F)(F)CCN1CCC(O)(c2ccc(Cl)cc2)CC1 (racemic)", "target": "HTR7", "observed": "cell-free assay", "technique": "radioligand", "measurement": "Ki", "result": "2710 nM"}
{"SMILES": "COC1=C(N)C(=O)c2nc(-c3nc(C(=O)O)c(C)c(-c4ccc(OC)c(OC)c4O)c3N)ccc2C1=O", "target": "Sentrin-specific protease 1 (SENP1, Homo sapiens, UniProt Q9P0U3)", "observed": "enzyme activity", "mode": "inhibitor", "technique": "fluorescence", "measurement": "Ki", "result": "138 nM"}
{"SMILES": "COc1cc2oc(-c3ccc(O)c(O)c3)cc(=O)c2c(O)c1O", "target": "Genome polyprotein, protease (ZIKV, UniProt A0A024B7W1)", "observed": "enzyme activity", "mode": "inhibitor", "measurement": "Ki", "result": "4500 nM"}
{"SMILES": "Cc1cc(O)cc(C)c1C[C@H](N)C(=O)N[C@H](CCCNC(=N)N)C(=O)N[C@@H](Cc1c[nH]c2ccccc12)C(=O)N[C@@H](CCCCN)C(N)=O", "target": "Oprd1", "observed": "ligand displacement", "technique": "radioligand", "notes": "cell membranes", "measurement": "Ki", "result": "186 nM"}
{"SMILES": "N=C(N)NCCC[C@@H]1NC(=O)[C@H](Cc2ccc(O)cc2)NC(=O)[C@@H](CCCCN)NC(=O)[C@@H](Cc2ccccc2)NC1=O", "target": "Oprd1", "observed": "ligand displacement", "technique": "radioligand", "notes": "cell membranes", "measurement": "Ki", "result": "> 10000 nM"}
{"SMILES": "CC(C)C[C@H](NC(=O)[C@H](CCCCN)NC(=O)[C@@H]1CCCN1C(=O)[C@@H](N)CCCNC(=N)N)C(=O)N[C@@H](CCCCN)C(=O)O", "target": "HTR7", "observed": "cell-free assay", "technique": "radioligand", "measurement": "Ki", "result": "> 10000 nM"}
{"SMILES": "CC[C@H](NC(=O)OCc1ccccc1)C(=O)N[C@H](C(=O)N[C@@H](CC(C)C)C(=O)N(C)N(C#N)CCC(N)=O)C(C)(C)C", "target": "CTSB", "observed": "enzyme activity", "mode": "inhibitor", "measurement": "Ki", "result": "28.8 nM"}
{"SMILES": "C[C@H](N)Cn1ncc2ccc3c(c21)CCCO3", "target": "HTR7", "observed": "ligand displacement", "technique": "radioligand", "measurement": "Ki", "result": "1160 nM"}
{"SMILES": "c1cncc(C2C3CCN2CC3)c1 (centres unmarked)", "target": "Neuronal acetylcholine receptor subunit alpha-4/beta-2 (Mus musculus, UniProt O70174+Q9ERK7)", "observed": "ligand displacement", "technique": "radioligand", "notes": "cell membranes", "measurement": "Ki", "result": "7.42 nM"}
{"SMILES": "Cc1ccccc1Cc1ccc2c(c1)CN(C(=O)[C@@H](N)Cc1c(C)cc(O)cc1C)CC2", "target": "Oprd1", "observed": "ligand displacement", "technique": "radioligand", "notes": "cell membranes", "measurement": "Ki", "result": "5.8 nM"}
{"SMILES": "CC[C@H](C)[C@H](NC(=O)[C@H](CCCNC(=N)N)NC(=O)[C@H](CC(C)C)NC(=O)[C@@H](N)Cc1ccccc1)C(=O)N[C@@H](CCCNC(=N)N)C(=O)N1CCC[C@H]1C(=O)N[C@@H](CCCCN)C(=O)O", "target": "HTR7", "observed": "cell-free assay", "technique": "radioligand", "measurement": "Ki", "result": "> 10000 nM"}
{"SMILES": "Cc1cc(O)cc(C)c1C[C@H](N)C(=O)N[C@@H]1CCN(C(=O)c2ccccc2)c2ccc(Cc3cnc4ccccc4c3)cc21", "target": "Oprd1", "observed": "GTPγS binding", "mode": "antagonist", "notes": "cell membranes", "measurement": "Kb", "result": "8 nM"}
{"SMILES": "Cc1cc(O)cc(C)c1C[C@H](N)C(=O)N1CCc2ccc(Cc3ccc(N)cc3)cc2C1", "target": "Oprd1", "observed": "ligand displacement", "technique": "radioligand", "notes": "cell membranes", "measurement": "Ki", "result": "3.1 nM"}
